Assay results: ChEMBL document CHEMBL2157880, “Synthesis, antimycobacterial and antibacterial activity of ciprofloxacin derivatives containing a N-substituted benzyl moiety” (2012)
≈ marks a conversion by molar mass, not a printed value.

Test system: Pseudomonas aeruginosa
Assay: Antibacterial activity against Pseudomonas aeruginosa 10-18 after 18 to 24 hrs by NCCLS method
Format: functional
Outline: (§1)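 Standard NCCLS (M100-S11) MIC testing against Gram-positive and Gram-negative strains. Plates were incubated at 35 °C for 18–24 h. The MIC was read as the lowest concentration giving complete inhibition of visible bacterial growth.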

SMILES	MIC [mg/L]
COc1ccc(CN2CCN(c3cc4c(cc3F)c(=O)c(C(=O)O)cn4C3CC3)CC2)cc1	4 (≈ 8.86 µM)

Test system: Klebsiella pneumoniae
Assay: Antibacterial activity against extended spectrum beta-lactamases producing Klebsiella pneumoniae 10-1 after 18 to 24 hrs by NCCLS method
Format: functional
Outline: as §1

SMILES	MIC [mg/L]
COc1ccc(CN2CCN(c3cc4c(cc3F)c(=O)c(C(=O)O)cn4C3CC3)CC2)cc1	> 128

Test system: Staphylococcus aureus
Assay: Antibacterial activity against methicillin-resistant Staphylococcus aureus 10-11 after 18 to 24 hrs by NCCLS method
Format: functional
Outline: (§2)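 Incubated at 35 °C for 18–24 h under NCCLS (M100-S11) standards. MIC was read as the lowest concentration giving complete inhibition of visible bacterial growth.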

SMILES	MIC [mg/L]
COc1ccc(CN2CCN(c3cc4c(cc3F)c(=O)c(C(=O)O)cn4C3CC3)CC2)cc1	16 (≈ 35.4 µM)

Test system: Klebsiella pneumoniae
Assay: Antibacterial activity against extended spectrum beta-lactamases producing Klebsiella pneumoniae 10-2 after 18 to 24 hrs by NCCLS method
Format: functional
Outline: as §1

SMILES	MIC [mg/L]
COc1ccc(CN2CCN(c3cc4c(cc3F)c(=O)c(C(=O)O)cn4C3CC3)CC2)cc1	> 128

Test system: Staphylococcus epidermidis
Assay: Ratio of compound MIC to ciprofloxacin MIC for methicillin-sensitive Staphylococcus epidermidis 10-15
Format: functional

SMILES	Ratio
COc1ccc(CN2CCN(c3cc4c(cc3F)c(=O)c(C(=O)O)cn4C3CC3)CC2)cc1	2

Test system: Enterococcus faecium
Assay: Ratio of compound MIC to ciprofloxacin MIC for Enterococcus faecium 10-9
Format: functional

SMILES	Ratio
COc1ccc(CN2CCN(c3cc4c(cc3F)c(=O)c(C(=O)O)cn4C3CC3)CC2)cc1	2

Test system: Streptococcus pneumoniae
Assay: Antibacterial activity against Streptococcus pneumoniae 10-6 after 18 to 24 hrs by NCCLS method
Format: functional
Outline: as §1

SMILES	MIC [mg/L]
COc1ccc(CN2CCN(c3cc4c(cc3F)c(=O)c(C(=O)O)cn4C3CC3)CC2)cc1	16 (≈ 35.4 µM)

Test system: Escherichia coli
Assay: Antibacterial activity against Escherichia coli 10-3 after 18 to 24 hrs by NCCLS method
Format: functional
Outline: as §1

SMILES	MIC [mg/L]
COc1ccc(CN2CCN(c3cc4c(cc3F)c(=O)c(C(=O)O)cn4C3CC3)CC2)cc1	8 (≈ 17.7 µM)

Test system: Escherichia coli
Assay: Antibacterial activity against extended spectrum beta-lactamases producing Escherichia coli 10-3 after 18 to 24 hrs by NCCLS method
Format: functional
Outline: as §1

SMILES	MIC [mg/L]
COc1ccc(CN2CCN(c3cc4c(cc3F)c(=O)c(C(=O)O)cn4C3CC3)CC2)cc1	> 128

Test system: Streptococcus pneumoniae
Assay: Antibacterial activity against Streptococcus pneumoniae 10-1 after 18 to 24 hrs by NCCLS method
Format: functional
Outline: as §1

SMILES	MIC [mg/L]
COc1ccc(CN2CCN(c3cc4c(cc3F)c(=O)c(C(=O)O)cn4C3CC3)CC2)cc1	1 (≈ 2.21 µM)

Test system: Staphylococcus aureus
Assay: Ratio of compound MIC to ciprofloxacin MIC for methicillin-sensitive Staphylococcus aureus 10-13
Format: functional

SMILES	Ratio
COc1ccc(CN2CCN(c3cc4c(cc3F)c(=O)c(C(=O)O)cn4C3CC3)CC2)cc1	2

Test system: Enterococcus faecalis
Assay: Antibacterial activity against Enterococcus faecalis 10-7 after 18 to 24 hrs by NCCLS method
Format: functional
Outline: as §1

SMILES	MIC [mg/L]
COc1ccc(CN2CCN(c3cc4c(cc3F)c(=O)c(C(=O)O)cn4C3CC3)CC2)cc1	8 (≈ 17.7 µM)

Test system: Enterococcus faecium
Assay: Antibacterial activity against Enterococcus faecium 10-6 after 18 to 24 hrs by NCCLS method
Format: functional
Outline: as §1

SMILES	MIC [mg/L]
COc1ccc(CN2CCN(c3cc4c(cc3F)c(=O)c(C(=O)O)cn4C3CC3)CC2)cc1	1 (≈ 2.21 µM)

Test system: Klebsiella pneumoniae
Assay: Antibacterial activity against Klebsiella pneumoniae 10-3 after 18 to 24 hrs by NCCLS method
Format: functional
Outline: as §1

SMILES	MIC [mg/L]
COc1ccc(CN2CCN(c3cc4c(cc3F)c(=O)c(C(=O)O)cn4C3CC3)CC2)cc1	4 (≈ 8.86 µM)

Test system: Pseudomonas aeruginosa
Assay: Antibacterial activity against Pseudomonas aeruginosa 10-15 after 18 to 24 hrs by NCCLS method
Format: functional
Outline: as §1

SMILES	MIC [mg/L]
COc1ccc(CN2CCN(c3cc4c(cc3F)c(=O)c(C(=O)O)cn4C3CC3)CC2)cc1	2 (≈ 4.43 µM)

Test system: Enterococcus faecalis
Assay: Ratio of compound MIC to ciprofloxacin MIC for Enterococcus faecalis 10-7
Format: functional

SMILES	Ratio
COc1ccc(CN2CCN(c3cc4c(cc3F)c(=O)c(C(=O)O)cn4C3CC3)CC2)cc1	2

Test system: Pseudomonas aeruginosa
Assay: Antibacterial activity against Pseudomonas aeruginosa 10-9 after 18 to 24 hrs by NCCLS method
Format: functional
Outline: as §1

SMILES	MIC [mg/L]
COc1ccc(CN2CCN(c3cc4c(cc3F)c(=O)c(C(=O)O)cn4C3CC3)CC2)cc1	4 (≈ 8.86 µM)

Test system: Enterococcus faecium
Assay: Antibacterial activity against Enterococcus faecium 10-9 after 18 to 24 hrs by NCCLS method
Format: functional
Outline: as §1

SMILES	MIC [mg/L]
COc1ccc(CN2CCN(c3cc4c(cc3F)c(=O)c(C(=O)O)cn4C3CC3)CC2)cc1	16 (≈ 35.4 µM)

Test system: Mycobacterium tuberculosis
Assay: Antimycobacterial activity against Mycobacterium tuberculosis H37Rv ATCC 27294 by microplate alamar blue assay
Format: functional
Outline: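 Microplate Alamar Blue fluorescence assay on strain H37Rv ATCC 27294. MIC was the lowest concentration cutting fluorescence by ≥90% against the mean of replicate bacterium-only controls.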

SMILES	MIC [mg/L]
COc1ccc(CN2CCN(c3cc4c(cc3F)c(=O)c(C(=O)O)cn4C3CC3)CC2)cc1	1 (≈ 2.21 µM)

Test system: Staphylococcus aureus
Assay: Antibacterial activity against methicillin-resistant Staphylococcus aureus 10-13 after 18 to 24 hrs by NCCLS method
Format: functional
Outline: as §2

SMILES	MIC [mg/L]
COc1ccc(CN2CCN(c3cc4c(cc3F)c(=O)c(C(=O)O)cn4C3CC3)CC2)cc1	16 (≈ 35.4 µM)

Test system: Staphylococcus aureus
Assay: Antibacterial activity against methicillin-resistant Staphylococcus aureus 10-15 after 18 to 24 hrs by NCCLS method
Format: functional
Outline: as §2

SMILES	MIC [mg/L]
COc1ccc(CN2CCN(c3cc4c(cc3F)c(=O)c(C(=O)O)cn4C3CC3)CC2)cc1	4 (≈ 8.86 µM)

Test system: Staphylococcus epidermidis
Assay: Antibacterial activity against methicillin-resistant Staphylococcus epidermidis 10-13 after 18 to 24 hrs by NCCLS method
Format: functional
Outline: as §2

SMILES	MIC [mg/L]
COc1ccc(CN2CCN(c3cc4c(cc3F)c(=O)c(C(=O)O)cn4C3CC3)CC2)cc1	8 (≈ 17.7 µM)

Test system: Staphylococcus aureus
Assay: Ratio of compound MIC to ciprofloxacin MIC for Staphylococcus aureus ATCC 2592
Format: functional

SMILES	Ratio
COc1ccc(CN2CCN(c3cc4c(cc3F)c(=O)c(C(=O)O)cn4C3CC3)CC2)cc1	2

Test system: Staphylococcus epidermidis
Assay: Antibacterial activity against methicillin-sensitive Staphylococcus epidermidis 10-15 after 18 to 24 hrs by NCCLS method
Format: functional
Outline: as §2

SMILES	MIC [mg/L]
COc1ccc(CN2CCN(c3cc4c(cc3F)c(=O)c(C(=O)O)cn4C3CC3)CC2)cc1	8 (≈ 17.7 µM)

Test system: Escherichia coli
Assay: Antibacterial activity against Escherichia coli 10-1 after 18 to 24 hrs by NCCLS method
Format: functional
Outline: as §1

SMILES	MIC [mg/L]
COc1ccc(CN2CCN(c3cc4c(cc3F)c(=O)c(C(=O)O)cn4C3CC3)CC2)cc1	> 128
